HePTP inhibitor – human HePTP phosphatase inhibition | P35236 | recombinant HePTP phosphatase activity, OD absorbance | inhibition, % at 20 µM | hit rate 0.64% among 110,000 | AID 521; in the data active = inhibition above about 50%
Target sequence (P35236 whole entry, looked up): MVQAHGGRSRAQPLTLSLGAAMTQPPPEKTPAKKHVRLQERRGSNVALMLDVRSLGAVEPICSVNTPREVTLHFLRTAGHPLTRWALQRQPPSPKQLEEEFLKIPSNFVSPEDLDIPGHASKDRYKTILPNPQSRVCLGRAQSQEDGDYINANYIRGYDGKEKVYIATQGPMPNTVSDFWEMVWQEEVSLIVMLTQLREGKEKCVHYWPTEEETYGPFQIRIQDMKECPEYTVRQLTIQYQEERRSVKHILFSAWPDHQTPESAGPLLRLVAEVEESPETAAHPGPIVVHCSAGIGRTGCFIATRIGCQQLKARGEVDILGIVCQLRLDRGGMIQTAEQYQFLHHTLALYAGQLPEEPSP
Ecoli WT expand – blocks growth of wild type E. coli BW25113. growth inhibition, % at 100 µM. OD600 absorbance. hit rate 0.15% among 98,000;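 active = growth inhibition above about 50% at one test dose, limit read from the data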;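 also: growth measured after 20 h incubation at 37 °C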
PostGolgi ctrl – yeast control strain growth, post-Golgi counter-screen; efflux-deficient yeast background strain, growth absorbance A615, 16 h; hit rate 5% among 98,000; inhibition, % at 10 µM
PLAP activator – human PLAP activation; P05187; purified PLAP enzyme, luminescent substrate read-out; active compounds read high; activation fold at 20 µM; hit rate 1.2% among 96,000; AID 696; in the data active = activation fold above about 2
tolC growth inh – growth inhibitors of E. coli BW25113 tolC mutant. AID 573. growth inhibition, % at 10 µM (by protocol). hit rate 2.2% among 65,000. OD615;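 active = growth inhibition at or above a cutoff equal to the mean over every tested compound plus 3 SD, cut at about 60% in these data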;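 also: growth measured after 20 h incubation at 37 °C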
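signal = optical density read at 615 nm | test system = E. coli ΔtolC::kan strain BW25113 | timing = 20 h compound exposure of bacteria at 37 °C | buffer or medium = LB medium plus 50 µg/mL kanamycin | compound dosing = 10 µM final, single dose | evaluation = % inhibition of E. coli growth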
PostGolgi yeast – growth inhibition of a yeast mutant, post-Golgi transport screen. post-Golgi transport phenotypic cell assay. inhibition, % at 10 µM. hit rate 0.9% among 98,000. AID 739;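 also: yeast cells grown in 1536-well plates; yeast grown about 18 h at 30C before absorbance read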
Numbers stand for hits; 0 = inactive; - = not tested or not shown. A selection: hits, their analogues and other compounds. The true share with any hit is near 5.4%. Rule as the data show it, unless noted: active = inhibition above about 30%; inactive = the rest.

SMILES | HePTP inhibitor | Ecoli WT expand | PostGolgi ctrl | PLAP activator | tolC growth inh | PostGolgi yeast
Cc1ccccc1-n1c(SCc2ccccn2)nc2n[nH]c(C)c2c1=N | - | 0 | 0 | 2.3 | 0 | 0
Cc1cc(O)c(-c2cc(C(=O)NCc3ccc4c(c3)OCO4)[nH]n2)cc1C | 0 | 0 | 0 | 0 | 0 | 0
O=C(NCc1ccc(OC(F)(F)F)cc1)C1CC(c2c(Cl)cccc2Cl)=NO1 (stereo not given) | - | 0 | 31 | 0 | - | 0
O=C(/C=C/c1cccnc1)c1ccc(NC(=O)c2cccc(Br)c2)cc1 | - | 0 | 40 | 0 | - | 0
COc1cccc(C2/C(=C(/O)c3ccc(C)cc3)C(=O)C(=O)N2Cc2ccco2)c1 (stereo not given) | 0 | - | - | - | 76.8 | -
COc1ccc2c(c1)c1nnc(SCC(=O)N3C(C)CCCC3C)nc1n2C (stereo not given) | 0 | 0 | 0 | 0 | 0 | 0
O=C1Nc2cccnc2Sc2ccccc21 | 0 | 0 | 0 | 0 | 0 | 0
Clc1ccc(CN2CCN(c3ncnc4scc(-c5cccs5)c34)CC2)cc1 | - | 0 | 58.0 | 0 | - | 0
CCOC(=O)c1c(CN2CCN(Cc3ccccc3)CC2)n(C)c2cc(Br)c(OC)cc12 | - | 0 | 73 | 0 | - | 0
C=CCn1c(N)c(C(=O)NCC2CCCO2)sc1=S (stereo not given) | 0 | 0 | 32.0 | 0 | 0 | 0
COCCCNC(=S)NNC(=S)Nc1ccc(F)cc1F | - | 0 | 0 | 2.7 | - | 0
O=C(CSc1nnc(-c2cc3ccccc3cc2O)n1Cc1ccco1)c1ccc(F)cc1 | 0 | 0 | 80 | 0 | 0 | 0
COc1cccc(NC(=O)CCCN2C(=O)c3cccc4cccc(c34)C2=O)c1 | 0 | - | - | - | - | -
COc1ccc(/C=C2\N=C(c3ccccc3F)OC2=O)c(OC)c1 | 0 | - | - | - | - | -
O=C(Nc1ccc(N2CCOCC2)c(Cl)c1)c1ccccc1F | - | 0 | 0 | 0 | - | 0
CC(C)NC(=O)c1c(NC(=O)c2cccs2)sc2c1CCCC2 | 0 | - | - | - | - | -
C1=C(c2ccccc2)CCN(c2ncnc3nc[nH]c23)C1 | 0 | 0 | 0 | 2 | 0 | 0
O=[N+]([O-])c1c(C(Cl)Cl)nn(-c2ccccc2)c1N1CCCC1 | - | 0 | 31 | 0 | - | 0
O=C(NCc1ccccn1)C(=O)N/N=C/c1ccc(Cl)cc1 | 0 | - | - | - | - | -
Nc1ccc(S(=O)(=O)O)c2cccc(O)c12 | 103 | - | - | - | - | -
Cc1ccc(NC(=O)c2ccc(C(=O)N(C(C)C)C(C)C)cc2)cc1 | 0 | - | - | - | - | -
O=C(CCC1CCCC1)c1c(O)c2ccccc2oc1=O | 0 | 0 | 0 | 0 | 97 | 0
COc1ccc(NC(=O)C(c2ccccc2)c2ccccc2)c([N+](=O)[O-])c1 | 0 | - | - | - | - | -
O=C(O)CCCCCN1C(=O)C(=O)/C(=C(\O)c2ccc(Br)cc2)C1c1ccccc1F (stereo not given) | 0 | - | - | - | - | -
CC(C)N1C2OC(C3OC4C(O3)N(C(C)C)S(=O)(=O)N4C(C)C)OC2N(C(C)C)S1(=O)=O (stereo not given) | - | 0 | 96 | 0 | - | 104
SMILES | HePTP inhibitor | Ecoli WT expand | PostGolgi ctrl | PLAP activator | tolC growth inh | PostGolgi yeast
O=C(O)c1cc(Cl)c2ccccc2c1O | 0 | 0 | 0 | 0 | 65.6 | 0
CCCc1cnc(-c2ccc(F)cc2)nc1 | 0 | - | - | - | - | -
COc1ccc2c(c1)-c1c(sn(-c3ccc(OC)c(OC)c3)c1=S)C(C)(C)N2 | 0 | 0 | 37.6 | 0 | - | 0
Cc1cc(C)cc(N2C(=O)CC(N3CCOCC3)C2=O)c1 (stereo not given) | 0 | 0 | 0 | 0 | 0 | 0
Clc1cc(Br)ccc1OCCOCCN1CCOCC1 | 0 | 0 | 0 | 0 | 0 | 52.9
CCC(CC)C(=O)OCC(=O)Nc1ccc(S(=O)(=O)N2CCOCC2)cc1OC | - | 0 | 0 | 0 | - | 0
COc1ccc(NC(=O)c2ccc(C)c([N+](=O)[O-])c2)cc1 | 0 | - | - | - | - | -
CC1CN=C(c2cccn2Cc2ccc(F)cc2Cl)O1 (stereo not given) | 0 | 0 | 32 | 0 | 0 | 0
COc1ccc(-n2nnnc2SCc2nc3ccccc3s2)cc1 | - | 0 | 0 | 0 | - | 0
O=C(Cc1ccccc1)Nc1c2c(nn1-c1cccc(Cl)c1)CS(=O)(=O)C2 | 0 | 0 | 0 | 0 | 0 | 0
CC1(C(=O)c2ccccc2)C2c3c(ccc4ccccc34)OC(=O)C21C(=O)N1CCOCC1 (stereo not given) | - | 0 | 46 | 0 | - | 0
CCOCCP(=O)(c1ccccc1)c1ccccc1 | 0 | - | - | - | - | -
COc1ccc(C(C)=O)c(Oc2nc(CN3CCOCC3)nc3scc(-c4cccs4)c23)c1 | 0 | 0 | 42.2 | 0 | 0 | 0

Bioassay records from PubChem BioAssay.
